Series [1] has as its target T1, Signal transducer and activator of transcription 6 (Homo sapiens) (UniProt P42226).
T1 sequence (whole entry): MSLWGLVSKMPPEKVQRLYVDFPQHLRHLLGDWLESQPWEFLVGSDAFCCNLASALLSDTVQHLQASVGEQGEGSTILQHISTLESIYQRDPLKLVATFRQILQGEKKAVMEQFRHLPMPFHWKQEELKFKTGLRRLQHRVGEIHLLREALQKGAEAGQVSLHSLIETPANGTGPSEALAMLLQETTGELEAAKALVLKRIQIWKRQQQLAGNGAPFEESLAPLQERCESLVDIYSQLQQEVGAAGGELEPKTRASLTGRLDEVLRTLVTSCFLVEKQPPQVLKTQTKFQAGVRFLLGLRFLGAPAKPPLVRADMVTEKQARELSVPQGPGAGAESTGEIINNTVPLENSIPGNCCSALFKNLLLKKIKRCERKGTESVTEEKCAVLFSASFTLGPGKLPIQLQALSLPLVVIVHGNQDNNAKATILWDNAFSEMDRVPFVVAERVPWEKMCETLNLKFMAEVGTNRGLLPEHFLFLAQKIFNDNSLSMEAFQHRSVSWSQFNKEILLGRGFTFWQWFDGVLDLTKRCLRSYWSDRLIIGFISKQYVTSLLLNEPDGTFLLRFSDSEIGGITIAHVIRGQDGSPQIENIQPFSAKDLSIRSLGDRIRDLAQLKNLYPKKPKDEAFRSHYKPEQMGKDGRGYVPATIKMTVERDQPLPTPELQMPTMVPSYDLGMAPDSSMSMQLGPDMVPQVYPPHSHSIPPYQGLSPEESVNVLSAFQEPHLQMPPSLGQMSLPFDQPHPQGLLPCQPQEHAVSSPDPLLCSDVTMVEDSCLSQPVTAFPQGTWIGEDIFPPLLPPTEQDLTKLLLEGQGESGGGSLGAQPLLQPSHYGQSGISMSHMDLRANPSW
The experiment in a line: Inhibition of IL-13-stimulated STAT6 SH2 domain phosphorylation in human Beas-2B cells assessed as inhibition of CCL26 mRNA expression at 100 nM preincubated for 2 hrs followed by stimulation with IL-13 for 24 hrs by RT-PCR analysis relative to control.

Series [2] has as its target T2, Signal transducer and transcription activator 6 (Mus musculus) (UniProt P52633).
T2 sequence (whole entry): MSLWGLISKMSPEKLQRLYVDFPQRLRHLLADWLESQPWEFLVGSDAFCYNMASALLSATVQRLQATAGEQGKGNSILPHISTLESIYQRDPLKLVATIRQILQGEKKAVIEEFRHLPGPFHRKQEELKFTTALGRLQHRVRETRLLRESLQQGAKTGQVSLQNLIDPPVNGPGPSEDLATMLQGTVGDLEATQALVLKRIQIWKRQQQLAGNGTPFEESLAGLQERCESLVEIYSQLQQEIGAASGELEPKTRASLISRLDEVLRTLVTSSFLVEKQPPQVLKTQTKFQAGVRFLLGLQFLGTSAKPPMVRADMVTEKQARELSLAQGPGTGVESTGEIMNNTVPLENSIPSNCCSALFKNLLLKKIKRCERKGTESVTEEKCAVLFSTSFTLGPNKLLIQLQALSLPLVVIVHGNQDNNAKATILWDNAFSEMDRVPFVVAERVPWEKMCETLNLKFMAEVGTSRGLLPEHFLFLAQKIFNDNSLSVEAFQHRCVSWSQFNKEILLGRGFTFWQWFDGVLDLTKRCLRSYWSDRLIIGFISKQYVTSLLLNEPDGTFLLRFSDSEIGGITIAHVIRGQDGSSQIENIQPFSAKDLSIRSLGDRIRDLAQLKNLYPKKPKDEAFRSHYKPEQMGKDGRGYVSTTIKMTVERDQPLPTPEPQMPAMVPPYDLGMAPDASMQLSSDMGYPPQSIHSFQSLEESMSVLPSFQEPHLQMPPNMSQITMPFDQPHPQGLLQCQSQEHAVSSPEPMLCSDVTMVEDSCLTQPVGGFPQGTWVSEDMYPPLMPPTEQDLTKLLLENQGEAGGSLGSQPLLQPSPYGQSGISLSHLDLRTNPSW
The series can be described thus: Inhibition of IL4-induced STAT6 phosphorylation at Y641 in CD4+ T lymphocytes isolated from C57BL/6J mouse preincubated for 2 hrs followed by activation with plate-bound anti-CD3/anti-CD28 and IL4 for 15 mins by Western blot analysis. Type of series: cell-based. In short, it runs like this:
(§1)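 CD4+ T cells from C57BL/6J mice, sorted by AutoMACS; activated 15 min with plate-bound anti-CD3 and/or anti-CD28 with IL-2, IL-6 or IL-4; lysed with protease inhibitors plus 10 mM NaF and 1 mM Na3VO4; Bradford-normalised immunoblots for pSTAT1 (Tyr701), pSTAT5 (Tyr694), pSTAT6 (Tyr641) and total STATs.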
A general note: In western blotting, separated proteins are transferred to a membrane and probed.

Series [3] deals with T3, Signal transducer and activator of transcription 1 (Mus musculus) (UniProt P42225).
T3 sequence (whole entry): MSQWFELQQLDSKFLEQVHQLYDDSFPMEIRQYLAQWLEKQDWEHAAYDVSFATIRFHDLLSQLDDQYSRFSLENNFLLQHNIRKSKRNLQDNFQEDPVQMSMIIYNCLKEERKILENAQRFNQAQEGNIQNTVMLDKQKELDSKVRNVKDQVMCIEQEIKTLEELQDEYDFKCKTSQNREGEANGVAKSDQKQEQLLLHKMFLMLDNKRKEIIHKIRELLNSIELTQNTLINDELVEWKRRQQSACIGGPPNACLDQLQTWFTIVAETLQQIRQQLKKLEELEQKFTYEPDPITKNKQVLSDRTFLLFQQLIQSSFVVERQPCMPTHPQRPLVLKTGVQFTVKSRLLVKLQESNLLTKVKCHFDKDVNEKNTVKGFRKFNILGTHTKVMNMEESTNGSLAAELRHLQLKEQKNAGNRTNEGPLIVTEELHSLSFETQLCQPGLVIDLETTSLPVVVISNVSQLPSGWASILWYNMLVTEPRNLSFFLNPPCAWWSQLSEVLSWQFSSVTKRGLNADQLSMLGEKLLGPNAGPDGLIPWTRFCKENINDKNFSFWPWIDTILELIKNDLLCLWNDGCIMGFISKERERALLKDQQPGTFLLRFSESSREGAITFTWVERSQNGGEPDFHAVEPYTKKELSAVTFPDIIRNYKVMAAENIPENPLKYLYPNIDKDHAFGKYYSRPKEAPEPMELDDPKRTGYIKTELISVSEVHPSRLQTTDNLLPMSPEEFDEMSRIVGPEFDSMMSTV
The experiment in a line: Inhibition of IL6-induced STAT1 phosphorylation at Y701 in CD4+ T lymphocytes isolated from C57BL/6J mouse preincubated for 2 hrs followed by activation with plate-bound anti-CD3/anti-CD28 and IL6 for 15 mins by Western blot analysis. Type of series: cell-based. In short, it runs like this:
as §1

Series [4] can be described thus: Cytotoxicity against human BEAS2B cells assessed as cell viability after 72 hrs by MTS assay. It counts as cell-based. Conditions: beas-2b. Summed up: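 Beas-2B seeded at 2000 cells/well; 10 mM DMSO stocks serially diluted in DMSO and equal amounts added to cultures; 72 h at 37 °C; medium replaced by 1:5 MTS/PBS, 1 h further incubation; viable cells read as optical density at 490 nm.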
A general note: Tetrazolium assays rely on reduction of a dye to a coloured formazan, in cell work by metabolically active cells.

The source made the active and inactive calls. The calls are words filed in the database; no cut-off is given here. Some results are limits rather than exact numbers.

For orientation: inhibition means the drop in the measured response relative to a control, in per cent.

As to `C/C(=C\C(=O)N[C@H](C(=O)N1CCC[C@H]1C(=O)N(C)c1ccccc1)C(C)(C)C)c1ccc(C(F)(F)P(=O)(OCOC(=O)C(C)(C)C)OCOC(=O)C(C)(C)C)cc1`, in series [1], the inhibition was more than 50%. Also, the inhibition result in series [2] was “Active”. The inhibition result in series [3] was “inactive”. The Activity result in series [4] is reported as “Non-toxic”.

Values taken from ChEMBL document CHEMBL3739303, “Targeting the Src Homology 2 (SH2) Domain of Signal Transducer and Activator of Transcription 6 (STAT6) with Cell-Permeable, Phosphatase-Stable Phosphopeptide Mimics Potently Inhibits Tyr641 Phosphorylation and Transcriptional Activity” (J Med Chem, 2015).
